Source: ChEMBL document CHEMBL4706580, “4-Amino-1,2,4-triazole-3-thione-derived Schiff bases as metallo-β-lactamase inhibitors” (Eur J Med Chem, 2020)
Active and inactive are the calls of the source. The rule behind the calls is not given here.

Columns and labels:
[1] = Inhibition of beta-lactamase NDM1 (unknown origin) expressed in Escherichia coli BL21(DE3) using cefotaxime/nitrocefin as substrate by measuring substrate hydrolysis at 100 uM by spectrophotometric analysis
[2] = Inhibition of beta-lactamase IMP-1 (unknown origin) expressed in Escherichia coli LZ2310 assessed as potentiation of ceftazidime antibacterial activity by measuring ceftazidime induced diameter of inhibition zone at 80 uM incubated for 18 hrs by disk diffusion method (reference value: 9 mm)
Outline: (§1)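 Efflux-deficient E. coli LZ2310 (NorE, MdfA, AcrA knocked out) carrying pLB-II with the cloned MBL gene. Mueller-Hinton, CLSI disk diffusion; antibiotic disks (30 µg cefoxitin for VIM-2, 10 µg ampicillin for VIM-4, 30 µg ceftazidime for NDM-1/IMP-1) loaded with inhibitor in DMSO (≤15 µL). Zone diameter after 18 h, 35 ± 1 °C; DMSO and 220 µg EDTA controls. Triplicate.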

[3] = Inhibition of beta-lactamase VIM2 (unknown origin) expressed in Escherichia coli BL21(DE3) using imipenem as substrate by measuring substrate hydrolysis at 100 uM by spectrophotometric analysis
Outline: (§2)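 Purified enzyme (overproduced in E. coli BL21(DE3), pET-9a; ion-exchange and gel filtration), 1-70 nM final. Reporter substrate 150 μM imipenem, read at 300 nm, 30 °C, 50 mM HEPES pH 7.5. Single-point screen at 100 or 200 μM; Ki from v0/vi vs [I] (0.5–1,000 μM final) assuming competitive inhibition, or Dixon plot. Triplicate.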

[4] = Inhibition of beta-lactamase NDM1 (unknown origin) expressed in Escherichia coli BL21(DE3) using cefotaxime/nitrocefin as substrate by measuring substrate hydrolysis at 200 uM by spectrophotometric analysis
[5] = Inhibition of beta-lactamase VIM4 (unknown origin) expressed in Escherichia coli BL21(DE3) using imipenem as substrate by measuring substrate hydrolysis at 100 uM by spectrophotometric analysis; outline: as §2
[6] = Inhibition of beta-lactamase L1 (unknown origin) expressed in Escherichia coli BL21(DE3) using nitrocefin as substrate by measuring substrate hydrolysis at 100 uM preincubated for 30 mins by spectrophotometric analysis
Outline: (§3)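 Enzyme 0.2–0.8 nM in 25 mM HEPES pH 7.5 with 50 μM ZnCl2 final, pre-incubated 30 min at 21 °C with inhibitor (100 μM screen). Nitrocefin 100 μM final, read at 482 nm, 30 °C. Residual activity vs three uninhibited samples; Ki (1–100 μM inhibitor) from Hanes linearization, competitive model. Triplicate.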

[7] = Inhibition of beta-lactamase L1 (unknown origin) expressed in Escherichia coli BL21(DE3) using nitrocefin as substrate by measuring substrate hydrolysis at 200 uM preincubated for 30 mins by spectrophotometric analysis
[8] = Inhibition of beta-lactamase VIM4 (unknown origin) expressed in Escherichia coli BL21(DE3) using imipenem as substrate by measuring substrate hydrolysis at 200 uM by spectrophotometric analysis; outline: as §2
[9] = Inhibition of beta-lactamase VIM2 (unknown origin) expressed in Escherichia coli BL21(DE3) using imipenem as substrate by measuring substrate hydrolysis at 200 uM by spectrophotometric analysis; outline: as §2
[10] = Inhibition of beta-lactamase IMP-1 (unknown origin) expressed in Escherichia coli BL21(DE3) using imipenem as substrate by measuring substrate hydrolysis at 200 uM by spectrophotometric analysis; outline: as §2
[11] = Inhibition of beta-lactamase IMP-1 (unknown origin) expressed in Escherichia coli BL21(DE3) using imipenem as substrate by measuring substrate hydrolysis by spectrophotometric analysis; outline: as §2
[12] = Inhibition of beta-lactamase NDM1 (unknown origin) expressed in Escherichia coli BL21(DE3) using cefotaxime/nitrocefin as substrate by measuring substrate hydrolysis by spectrophotometric analysis
Outline: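 His-tagged enzyme from E. coli BL21(DE3) pET-15b, affinity-purified, 1-70 nM final. Reporter substrate 120 μM cefotaxime (260 nm) or 100 μM nitrocefin (482 nm), 30 °C, 50 mM HEPES pH 7.5. Inhibitor 0.5–1,000 μM final; competitive Ki from v0/vi vs [I] slope or Dixon plot. Triplicate.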

[13] = Inhibition of beta-lactamase VIM4 (unknown origin) expressed in Escherichia coli BL21(DE3) using imipenem as substrate by measuring substrate hydrolysis by spectrophotometric analysis; outline: as §2
[14] = Inhibition of beta-lactamase VIM-2 (unknown origin) expressed in Escherichia coli XL-1 assessed as potentiation of cefoxitin antibacterial activity by measuring cefoxitin induced diameter of inhibition zone at 120 uM incubated for 18 hrs by disk diffusion method (reference value: 8 mm)
Outline: (§4)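 Wild-type efflux E. coli XL-1 Blue transformed with pLB-II-VIM-2. Mueller-Hinton disk diffusion per CLSI, 30 µg cefoxitin disks loaded with inhibitor dissolved in DMSO (≤15 µL). Growth-inhibition zone measured after 18 h at 35 ± 1 °C; DMSO negative and 220 µg EDTA positive controls. Triplicate.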

[15] = Inhibition of beta-lactamase NDM-1 (unknown origin) expressed in Escherichia coli LZ2310 assessed as potentiation of ceftazidime antibacterial activity by measuring ceftazidime induced diameter of inhibition zone at 320 uM incubated for 18 hrs by disk diffusion method (reference value: 15 mm); outline: as §1
[16] = Inhibition of beta-lactamase VIM-2 (unknown origin) expressed in Escherichia coli LZ2310 assessed as potentiation of cefoxitin antibacterial activity by measuring cefoxitin induced diameter of inhibition zone at 320 uM incubated for 18 hrs by disk diffusion method (reference value: 14 mm); outline: as §1
[17] = Inhibition of beta-lactamase IMP-1 (unknown origin) expressed in Escherichia coli LZ2310 assessed as potentiation of ceftazidime antibacterial activity by measuring ceftazidime induced diameter of inhibition zone at 320 uM incubated for 18 hrs by disk diffusion method (reference value: 9 mm); outline: as §1
[18] = Inhibition of beta-lactamase VIM-2 (unknown origin) expressed in Escherichia coli XL-1 assessed as potentiation of cefoxitin antibacterial activity by measuring cefoxitin induced diameter of inhibition zone at 320 uM incubated for 18 hrs by disk diffusion method (reference value: 8 mm); outline: as §4
[19] = system: HUVEC; assay: Cytotoxicity in human HUVEC cells assessed as reduction in cell viability upto 100 uM incubated for 72 hrs by MTT assay; type: cell-based
[20] = molecular target: Hydroxyacylglutathione hydrolase (Homo sapiens); assay: Inhibition of human Glyoxalase II expressed in Escherichia coli BL21 (DE3)
[21] = Inhibition of beta-lactamase VIM-2 (unknown origin) expressed in Escherichia coli XL-1 assessed as potentiation of cefoxitin antibacterial activity by measuring cefoxitin induced diameter of inhibition zone at 240 uM incubated for 18 hrs by disk diffusion method (reference value: 8 mm); outline: as §4
[22] = Inhibition of beta-lactamase VIM-2 (unknown origin) expressed in Escherichia coli LZ2310 assessed as potentiation of cefoxitin antibacterial activity by measuring cefoxitin induced diameter of inhibition zone at 240 uM incubated for 18 hrs by disk diffusion method (reference value: 14 mm); outline: as §1
[23] = Inhibition of beta-lactamase CphA (unknown origin) expressed in Escherichia coli BL21(DE3) using imipenem as substrate by measuring substrate hydrolysis by spectrophotometric analysis
Outline: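 Enzyme 0.2–0.8 nM in 15 mM cacodylate pH 6.5, no added zinc, pre-incubated 30 min at 21 °C with inhibitor (100 μM screen). Imipenem substrate added from 10 mM stock; hydrolysis at 300 nm, 30 °C. Residual activity vs three uninhibited samples; Ki (1–100 μM inhibitor) by Hanes linearization, competitive model. Triplicate.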

[24] = Inhibition of beta-lactamase VIM2 (unknown origin) expressed in Escherichia coli BL21(DE3) using imipenem as substrate by measuring substrate hydrolysis by spectrophotometric analysis; outline: as §2
[25] = system: HeLa; assay: Cytotoxicity in human HeLa cells assessed as cell lysis upto 250 uM incubated for 72 hrs by membrane integrity assay; type: cell-based
[26] = Inhibition of beta-lactamase L1 (unknown origin) expressed in Escherichia coli BL21(DE3) using nitrocefin as substrate by measuring substrate hydrolysis preincubated for 30 mins by spectrophotometric analysis; outline: as §3
[27] = Inhibition of beta-lactamase IMP-1 (unknown origin) expressed in Escherichia coli BL21(DE3) using imipenem as substrate by measuring substrate hydrolysis at 100 uM by spectrophotometric analysis; outline: as §2
[28] = Inhibition of beta-lactamase IMP-1 (unknown origin) expressed in Escherichia coli LZ2310 assessed as potentiation of ceftazidime antibacterial activity by measuring ceftazidime induced diameter of inhibition zone at 40 uM incubated for 18 hrs by disk diffusion method (reference value: 9 mm); outline: as §1
[29] = Inhibition of beta-lactamase VIM-2 (unknown origin) expressed in Escherichia coli LZ2310 assessed as potentiation of cefoxitin antibacterial activity by measuring cefoxitin induced diameter of inhibition zone at 120 uM incubated for 18 hrs by disk diffusion method (reference value: 14 mm); outline: as §1
[30] = system: Escherichia coli; assay: Synergistic antibacterial activity against NDM-1 producing Escherichia coli assessed ass MIC of ceftazidime/avibactam at 32 ug/ml by broth microdilution method; type: functional; settings: dose 32 µg/ml
Outline: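 MIC of ceftazidime-avibactam (avibactam fixed at 4 µg/mL) by CLSI broth microdilution in Mueller-Hinton broth. Used the NDM-1-producing multidrug-resistant E. coli clinical isolate SI-001M at 5 × 10⁴ CFU/well, with and without inhibitor at a fixed 32 µg/ml. No colistin added. Triplicate determinations.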

[31] = system: Escherichia coli; assay: Synergistic antibacterial activity against NDM-1 producing Escherichia coli assessed as MIC of ceftazidime at 32 ug/ml by broth microdilution method; type: functional; settings: dose 32 µg/ml
[32] = system: Escherichia coli; assay: Synergistic antibacterial activity against NDM-1 producing Escherichia coli assessed as MIC of meropenem at 32 ug/ml by broth microdilution method; type: functional; settings: dose 32 µg/ml
[33] = system: Escherichia coli; assay: Antibacterial activity against NDM-1 producing Escherichia coli in presence of colistin by broth microdilution method.; type: functional
[34] = Inhibition of beta-lactamase VIM-2 (unknown origin) expressed in Escherichia coli LZ2310 assessed as potentiation of cefoxitin antibacterial activity by measuring cefoxitin induced diameter of inhibition zone at 40 uM incubated for 18 hrs by disk diffusion method (reference value: 14 mm); outline: as §1
[35] = system: Escherichia coli; assay: Synergistic antibacterial activity against NDM-1 producing Escherichia coli assessed as MIC of imipenem at 32 ug/ml by broth microdilution method; type: functional; settings: dose 32 µg/ml
[36] = Inhibition of beta-lactamase NDM-1 (unknown origin) expressed in Escherichia coli LZ2310 assessed as potentiation of ceftazidime antibacterial activity by measuring ceftazidime induced diameter of inhibition zone at 40 uM incubated for 18 hrs by disk diffusion method (reference value: 15 mm); outline: as §1

| Compound | inhibition [1] | inhibition zone (IZ) [2] [mm] | inhibition [3] | inhibition [4] | inhibition [5] | inhibition [6] | inhibition [9] | Ki [11] [µM] | Ki [12] [µM] | Ki [13] [µM] | Ki [23] [µM] | also measured |
| --- | --- | --- | --- | --- | --- | --- | --- | --- | --- | --- | --- | --- |
| S=c1[nH]nc(-c2cc3ccccc3[nH]2)n1/N=C/c1ccc(OCc2ccccc2)cc1 | inactive | 9 | inactive | inactive | inactive | inactive | inactive |  |  |  |  | inhibition [7]: inactive; inhibition [8]: inactive; inhibition [10]: 60% |
| Oc1ccc(/C=N/n2c(-c3cccc(C(F)(F)F)c3)n[nH]c2=S)c(O)c1 |  |  | 53% |  |  | 15% |  | 66.2 | 32.5 | 3.5 |  | inhibition zone (IZ) [14]: 12 mm |
| O=C(O)c1ccccc1/C=N/n1c(-c2cccc(Cl)c2)n[nH]c1=S |  |  | inactive |  |  | 60% | inactive | 58 | 7.5 | 2 |  | inhibition zone (IZ) [15]: 15 mm; inhibition zone (IZ) [16]: 14 mm; inhibition zone (IZ) [17]: 9 mm; inhibition zone (IZ) [18]: 8 mm |
| Cc1ccccc1-c1n[nH]c(=S)n1/N=C/c1ccccc1C(=O)O |  |  |  |  |  |  |  | 58 | 110 | 1.6 | 120 | Activity [19]: Non-Toxic; IC50 [20]: 25.8 µM; inhibition zone (IZ) [21]: 9 mm; inhibition zone (IZ) [22]: 20 mm; Ki [24]: 3 µM; Activity [25]: Non-Toxic; Ki [26]: 40 µM |
| S=c1[nH]nc(Cc2ccc3ccccc3c2)n1/N=C/c1ccc(OCc2ccccc2)cc1 | inactive | 9 | inactive | inactive | inactive | inactive | inactive |  |  |  |  | inhibition [27]: inactive; inhibition [7]: inactive; inhibition [8]: inactive; inhibition [10]: inactive |
| Cc1ccccc1-c1n[nH]c(=S)n1/N=C/c1cc([N+](=O)[O-])ccc1O | inactive | 13 | inactive | inactive | 44% | 61% | inactive | 11 |  |  | 3 | inhibition zone (IZ) [28]: 9 mm |
| O=C(O)c1ccccc1/C=N/n1c(Cc2ccc3ccccc3c2)n[nH]c1=S |  |  |  |  |  |  |  | 34.4 | 1.7 | 5 | 15 | IC50 [20]: 30 µM; inhibition zone (IZ) [29]: 16 mm; MIC [30]: > 256 µg/mL; MIC [31]: > 256 µg/mL; inhibition zone (IZ) [28]: 9 mm; MIC [32]: 64 µg/mL; MIC [33]: > 256 µg/mL; inhibition zone (IZ) [34]: 14 mm; MIC [35]: 8 µg/mL; Ki [24]: 2.4 µM; inhibition zone (IZ) [36]: 15 mm; Ki [26]: 0.5 µM |
